Experimental data as given in ChEMBL document CHEMBL3108739, “Activation and inhibition of thermosensitive TRP channels by voacangine, an alkaloid present in Voacanga africana, an African tree” (J Nat Prod, 2014).
pEC50, pIC50: −log10 of the molar value. Active and inactive are the calls of the source. The rule behind the calls is not given here.

Key:
[1] = target: T1, Transient receptor potential cation channel subfamily V member 1 (Homo sapiens, UniProt Q8NER1); test: Agonist activity at human brain TRPV1 expressed in HEK293T cells assessed as intracellular Ca2+ influx at 100 uM by Fluo-4 AM staining-based fluorescence analysis; type: cell-based; settings: HEK-293T
Outline: (§1)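 Stable hTRPV1 in HEK293T (G418 selected), Fluo-4 loaded, 37 °C. 100 μM compound alone, or pretreated 3 min before 0.01 μM capsaicin; 10 μM BCTC reference. Data as % of 10 μM capsaicin.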

[2] = target: Transient receptor potential cation channel subfamily M member 8 (Mus musculus) (UniProt Q8R4D5); settings: Dorsal root ganglion, HEK T-REx, 100 uM
[3] = target: Transient receptor potential cation channel subfamily M member 8 (Mus musculus) (UniProt Q8R4D5); settings: Dorsal root ganglion, HEK T-REx, 100 uM; remark: listed apart in the source
[4] = target: T2, Transient receptor potential cation channel subfamily V member 2 (Homo sapiens) (UniProt Q9Y5S1); test: Antagonist activity at human TRPV2 expressed in HEK293T cells assessed as LPC-induced intracellular Ca2+ influx at 100 uM by Fluo-4 AM staining-based fluorescence analysis; type: cell-based; settings: HEK-293T
T2 sequence (whole entry): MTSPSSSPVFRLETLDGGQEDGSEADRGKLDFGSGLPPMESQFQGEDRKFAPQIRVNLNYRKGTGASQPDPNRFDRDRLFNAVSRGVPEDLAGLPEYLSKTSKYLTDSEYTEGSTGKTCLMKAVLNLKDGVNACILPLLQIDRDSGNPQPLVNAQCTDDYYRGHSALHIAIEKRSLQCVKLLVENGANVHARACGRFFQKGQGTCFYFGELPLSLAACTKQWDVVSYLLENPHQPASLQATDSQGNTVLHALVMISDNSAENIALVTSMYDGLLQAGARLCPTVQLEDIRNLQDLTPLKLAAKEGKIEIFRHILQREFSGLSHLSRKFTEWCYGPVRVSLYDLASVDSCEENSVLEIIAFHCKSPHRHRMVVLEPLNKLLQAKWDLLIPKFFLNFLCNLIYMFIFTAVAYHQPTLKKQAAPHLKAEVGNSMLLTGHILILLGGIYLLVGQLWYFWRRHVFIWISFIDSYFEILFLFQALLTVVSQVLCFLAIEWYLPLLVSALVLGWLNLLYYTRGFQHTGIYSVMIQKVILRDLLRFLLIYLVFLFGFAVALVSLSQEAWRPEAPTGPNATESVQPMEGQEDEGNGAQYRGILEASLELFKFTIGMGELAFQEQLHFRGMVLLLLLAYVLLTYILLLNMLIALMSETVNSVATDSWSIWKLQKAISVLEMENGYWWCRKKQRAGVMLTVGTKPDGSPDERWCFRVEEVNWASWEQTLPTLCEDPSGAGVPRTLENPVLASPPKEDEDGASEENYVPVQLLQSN
Outline: (§2)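 hTRPV2 transiently transfected into HEK293T, seeded 6 h after transfection and used 18 h later. Fluo-4 loading in probenecid-free buffer, 37 °C. Agonist 30 and 40 μM LPC; ruthenium red 5 μM as reference blocker; 100 μM compound given alone or pretreated 3 min. Read-out ΔF/F0 (%).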

[5] = target: T1, Transient receptor potential cation channel subfamily V member 1; test: Antagonist activity at human brain TRPV1 expressed in HEK293T cells assessed as inhibition of CAP-induced intracellular Ca2+ influx by fluorescence-based assay; type: cell-based, HEK-293T
Outline: (§3)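 hTRPV1-HEK293T, Fluo-4 Ca2+ at 37 °C; antagonist (0.3−100 μM) preincubated 3 min then 0.01 μM capsaicin; DMSO final 0.1−1%. IC50 from dose−inhibition curves; data as % of 10 μM capsaicin.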

[6] = target: Transient receptor potential cation channel subfamily M member 8 (Mus musculus) (UniProt Q8R4D5); settings: Dorsal root ganglion, HEK T-REx, 100 uM; remark: listed apart in the source
[7] = target: T1, Transient receptor potential cation channel subfamily V member 1; test: Antagonist activity at human brain TRPV1 expressed in HEK293T cells assessed as CAP-induced intracellular Ca2+ influx at 100 uM by Fluo-4 AM staining-based fluorescence analysis; type: cell-based; settings: HEK-293T; outline: as §1
[8] = target: T1, Transient receptor potential cation channel subfamily V member 1; test: Competitive antagonist activity at human brain TRPV1 expressed in HEK293T cells assessed as inhibition of CAP-induced intracellular Ca2+ influx at 50 uM preincubated for 3 mins followed by CAP challenge measured after 10 mins of post compound washout; type: cell-based; settings: HEK-293T
Outline: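 hTRPV1-HEK293T cells incubated 3 min with 50 μM compound, washed six times with buffer, kept 10 min at 37 °C in dark, then challenged with 0.01 μM capsaicin; Fluo-4 Ca2+ read-out as % of 10 μM capsaicin.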

[9] = target: Transient receptor potential cation channel subfamily M member 8 (Mus musculus) (UniProt Q8R4D5); settings: Dorsal root ganglion, HEK T-REx, 3 to 30 uM
[10] = target: T1, Transient receptor potential cation channel subfamily V member 1; test: Competitive antagonist activity at human brain TRPV1 expressed in HEK293T cells assessed as inhibition of CAP-induced intracellular Ca2+ influx preincubated for 3 mins followed by CAP challenge; type: cell-based; settings: HEK-293T; outline: as §3
[11] = target: Transient receptor potential cation channel subfamily M member 8 (Mus musculus) (UniProt Q8R4D5); settings: Dorsal root ganglion, HEK T-REx, 100 uM; remark: listed apart in the source
[12] = target: T3, Transient receptor potential cation channel subfamily A member 1 (Homo sapiens, UniProt O75762); test: Agonist activity at TRPA1 isolated from human W138 cells expressed in HEK293T cells assessed as intracellular Ca2+ influx by Fluo-4 AM staining-based fluorescence analysis; type: cell-based
Outline: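 Tetracycline-induced (1 μg/mL) stable hTRPA1 in HEK T-REx cells, Fluo-4 AM loaded (3 μM, 1 h, 37 °C) in HEPES buffer pH 7.4 with probenecid; Ca2+ read at 37 °C. Responses as % of 5 μM ionomycin or of 100 μM AITC; TREx cells without TRPA1 as control; n = 4−8.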

[13] = target: T2, Transient receptor potential cation channel subfamily V member 2 (Homo sapiens); test: Agonist activity at human TRPV2 expressed in HEK293T cells assessed as intracellular Ca2+ influx at 100 uM by Fluo-4 AM staining-based fluorescence analysis; type: cell-based; settings: HEK-293T; outline: as §2
[14] = target: T1, Transient receptor potential cation channel subfamily V member 1; test: Competitive antagonist activity at human brain TRPV1 expressed in HEK293T cells assessed as inhibition of CAP-induced intracellular Ca2+ influx preincubated for 3 mins followed by CAP challenge by Schlid plot analysis; type: cell-based
Outline: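 hTRPV1-HEK293T; capsaicin curves 0.0001−10 μM with 10, 30, 50 μM compound after 3 min preincubation. Schild plots (log(dose ratio − 1) vs log antagonist), six series; slope not differing from unity taken as competitive; KB derived.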

[15] = target: Transient receptor potential cation channel subfamily M member 8 (Mus musculus) (UniProt Q8R4D5); settings: Dorsal root ganglion, HEK T-REx, 3 to 30 uM; remark: listed apart in the source
[16] = target: T3, Transient receptor potential cation channel subfamily A member 1; test: Antagonist activity at TRPA1 isolated from human W138 cells expressed in HEK293T cells assessed as AITC-induced intracellular Ca2+ influx at 100 uM by Fluo-4 AM staining-based fluorescence analysis; type: cell-based; settings: HEK-293T

Chain of Transient receptor potential cation channel subfamily M member 8 (Mus musculus) (Q8R4D5 whole entry): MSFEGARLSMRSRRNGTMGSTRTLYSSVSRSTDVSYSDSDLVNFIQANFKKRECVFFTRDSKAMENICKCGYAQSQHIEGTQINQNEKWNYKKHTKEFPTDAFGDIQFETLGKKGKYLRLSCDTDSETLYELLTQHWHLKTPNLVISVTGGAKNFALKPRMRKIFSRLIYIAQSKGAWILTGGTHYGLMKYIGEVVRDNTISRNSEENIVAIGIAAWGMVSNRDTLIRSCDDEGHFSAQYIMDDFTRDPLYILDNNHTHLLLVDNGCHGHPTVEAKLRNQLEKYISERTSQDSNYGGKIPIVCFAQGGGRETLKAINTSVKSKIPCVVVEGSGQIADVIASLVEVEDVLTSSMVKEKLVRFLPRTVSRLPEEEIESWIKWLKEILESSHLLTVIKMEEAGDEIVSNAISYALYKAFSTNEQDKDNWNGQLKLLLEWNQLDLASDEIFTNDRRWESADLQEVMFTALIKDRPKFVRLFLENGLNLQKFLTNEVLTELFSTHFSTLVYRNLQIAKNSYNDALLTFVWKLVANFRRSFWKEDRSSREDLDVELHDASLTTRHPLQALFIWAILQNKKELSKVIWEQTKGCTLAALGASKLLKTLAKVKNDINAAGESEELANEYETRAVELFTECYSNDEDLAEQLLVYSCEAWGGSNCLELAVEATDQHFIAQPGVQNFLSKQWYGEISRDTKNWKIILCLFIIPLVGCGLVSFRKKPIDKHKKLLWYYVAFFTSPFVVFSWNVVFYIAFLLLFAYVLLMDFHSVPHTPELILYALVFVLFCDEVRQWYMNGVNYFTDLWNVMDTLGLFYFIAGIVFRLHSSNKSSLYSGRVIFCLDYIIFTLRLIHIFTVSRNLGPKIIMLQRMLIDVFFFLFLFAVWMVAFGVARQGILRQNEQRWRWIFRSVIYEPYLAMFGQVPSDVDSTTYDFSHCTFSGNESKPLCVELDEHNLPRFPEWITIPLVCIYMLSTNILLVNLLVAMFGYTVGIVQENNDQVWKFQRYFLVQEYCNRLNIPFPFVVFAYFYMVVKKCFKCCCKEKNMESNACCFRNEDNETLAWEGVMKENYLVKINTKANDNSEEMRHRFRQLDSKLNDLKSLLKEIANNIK
T1 sequence (Q8NER1 whole entry): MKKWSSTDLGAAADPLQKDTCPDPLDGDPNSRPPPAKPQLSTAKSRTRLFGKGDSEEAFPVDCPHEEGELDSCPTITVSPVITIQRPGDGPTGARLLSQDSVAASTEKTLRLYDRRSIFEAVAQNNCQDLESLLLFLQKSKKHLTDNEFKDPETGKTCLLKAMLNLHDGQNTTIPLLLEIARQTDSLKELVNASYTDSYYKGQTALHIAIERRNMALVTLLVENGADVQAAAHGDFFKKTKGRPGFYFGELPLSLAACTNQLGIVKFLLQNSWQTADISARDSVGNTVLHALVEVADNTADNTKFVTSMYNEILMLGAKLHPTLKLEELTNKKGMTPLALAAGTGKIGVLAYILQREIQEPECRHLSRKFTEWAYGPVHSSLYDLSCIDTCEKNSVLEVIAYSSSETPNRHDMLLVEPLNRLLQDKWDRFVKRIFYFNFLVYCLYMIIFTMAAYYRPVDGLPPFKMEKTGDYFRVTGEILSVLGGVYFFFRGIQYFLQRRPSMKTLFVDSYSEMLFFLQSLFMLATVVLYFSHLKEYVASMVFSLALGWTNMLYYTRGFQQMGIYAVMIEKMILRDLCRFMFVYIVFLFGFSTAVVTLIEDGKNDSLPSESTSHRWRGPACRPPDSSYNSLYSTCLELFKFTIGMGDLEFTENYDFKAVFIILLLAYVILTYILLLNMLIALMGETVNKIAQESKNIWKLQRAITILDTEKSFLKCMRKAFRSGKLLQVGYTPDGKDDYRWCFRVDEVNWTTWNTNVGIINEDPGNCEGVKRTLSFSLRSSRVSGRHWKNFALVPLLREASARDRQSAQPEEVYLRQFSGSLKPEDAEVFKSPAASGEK
T3 sequence (O75762 whole entry): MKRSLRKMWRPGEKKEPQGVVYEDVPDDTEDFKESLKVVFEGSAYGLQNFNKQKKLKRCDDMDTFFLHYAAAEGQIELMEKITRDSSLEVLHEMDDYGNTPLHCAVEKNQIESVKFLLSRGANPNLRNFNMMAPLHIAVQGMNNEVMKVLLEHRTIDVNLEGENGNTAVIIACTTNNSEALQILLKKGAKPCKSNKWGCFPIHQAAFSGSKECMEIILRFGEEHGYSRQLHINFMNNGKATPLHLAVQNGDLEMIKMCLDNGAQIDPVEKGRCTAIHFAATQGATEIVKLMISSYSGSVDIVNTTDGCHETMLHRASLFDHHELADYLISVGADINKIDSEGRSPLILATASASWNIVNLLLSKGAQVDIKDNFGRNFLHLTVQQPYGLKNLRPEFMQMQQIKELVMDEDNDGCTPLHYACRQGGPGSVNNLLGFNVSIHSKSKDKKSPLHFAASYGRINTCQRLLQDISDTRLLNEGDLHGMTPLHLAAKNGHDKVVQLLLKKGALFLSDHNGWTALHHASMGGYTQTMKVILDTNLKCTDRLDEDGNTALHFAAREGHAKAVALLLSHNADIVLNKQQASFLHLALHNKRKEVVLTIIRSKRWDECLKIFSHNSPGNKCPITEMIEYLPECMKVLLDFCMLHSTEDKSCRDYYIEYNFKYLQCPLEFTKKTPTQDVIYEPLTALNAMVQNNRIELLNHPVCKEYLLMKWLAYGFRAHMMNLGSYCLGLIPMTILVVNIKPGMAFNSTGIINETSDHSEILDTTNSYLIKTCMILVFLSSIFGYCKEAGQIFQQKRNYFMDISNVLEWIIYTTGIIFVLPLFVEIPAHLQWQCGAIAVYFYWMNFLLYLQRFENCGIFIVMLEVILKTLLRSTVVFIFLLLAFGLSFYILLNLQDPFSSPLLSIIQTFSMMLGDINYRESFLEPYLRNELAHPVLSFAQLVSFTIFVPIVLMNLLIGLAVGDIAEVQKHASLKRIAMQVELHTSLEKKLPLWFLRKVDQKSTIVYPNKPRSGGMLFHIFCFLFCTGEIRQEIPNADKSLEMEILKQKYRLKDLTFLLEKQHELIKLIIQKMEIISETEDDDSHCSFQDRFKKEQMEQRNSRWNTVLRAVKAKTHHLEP

CC[C@H]1C[C@@H]2CN3CCc4c([nH]c5ccc(OC)cc45)[C@](C(=O)OC)(C2)[C@H]13 [VOACANGINE]
Activity [1]: inactive | inhibition [2]: Active | inhibition [3]: Active | Activity [4]: inactive | pIC50 [5]: 4.30 | inhibition ([5]; HEK-293T): Dose-dependent effect | inhibition [6]: inactive | Activity [7]: Active | inhibition [8]: inactive | inhibition [9]: Active | inhibition [10]: Active | inhibition [11]: Active | pEC50 [12]: 5.10 | Activity ([12]; HEK-293T): Dose-dependent effect | Activity [13]: inactive | Kb ([14]; HEK-293T): 18 µM | Kb ([14]; read-out: pA2 (converted)): 20 µM | inhibition [15]: Active | Activity [16]: inactive
